According to ChEMBL document CHEMBL3596154, “Discovery of biaryl carboxylamides as potent RORγ inverse agonists” (Bioorg Med Chem Lett, 2015):
pEC50, pIC50: −log10 of the molar value.

Key:
[1] = target: T1, Nuclear receptor ROR-gamma (Homo sapiens, UniProt P51449); experiment: Inverse agonist activity at Gal4 DNA binding domain-tagged human RORgammat expressed in HEK293T cells assessed as effect on receptor-mediated transcriptional activity by luciferase reporter gene assay; format: functional, cell-based, HEK-293T
T1 sequence (P51449 whole entry): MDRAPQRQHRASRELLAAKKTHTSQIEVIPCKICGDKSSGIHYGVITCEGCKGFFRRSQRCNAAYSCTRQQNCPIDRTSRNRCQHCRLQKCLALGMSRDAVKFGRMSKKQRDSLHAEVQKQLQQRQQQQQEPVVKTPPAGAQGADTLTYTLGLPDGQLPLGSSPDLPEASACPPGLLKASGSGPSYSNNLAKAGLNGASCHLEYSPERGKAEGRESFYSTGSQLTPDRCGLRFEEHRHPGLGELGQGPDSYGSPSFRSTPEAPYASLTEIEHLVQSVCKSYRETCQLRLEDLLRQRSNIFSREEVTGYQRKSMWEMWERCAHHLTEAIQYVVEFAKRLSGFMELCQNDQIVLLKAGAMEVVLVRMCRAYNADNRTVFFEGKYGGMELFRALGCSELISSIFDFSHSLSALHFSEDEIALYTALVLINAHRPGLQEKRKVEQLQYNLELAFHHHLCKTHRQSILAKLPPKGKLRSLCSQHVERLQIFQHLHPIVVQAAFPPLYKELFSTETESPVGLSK
In short: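 293T cells transfected with a Gal4:RORγ luciferase reporter. Cells seeded day 1 and transfected day 2; compound added in assay medium after transfection. Day 3: cells lysed and luminescence read by dual-flash. Dose-response EC50 is the mean of at least two runs.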

[2] = target: T1, Nuclear receptor ROR-gamma; experiment: Inverse agonist activity at human recombinant GST-tagged RORgammat ligand binding domain assessed as effect on receptor-biotin tagged TRAP220 co-activator peptide interaction using 10 nM GST-RORgamma LBD by FRET-based assay
In short: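 Recombinant human GST-RORγ LBD (10 nM) with 40 nM biotin-TRAP220 co-activator peptide, 50 nM SAAPC, 1.5 nM Eu-anti-GST IgG. Buffer: 20 mM Tris-HCl pH 7.0, 60 mM NaCl, 5 mM MgCl2, 1 mM DTT, 0.1% BSA, 1.0% DMSO. FRET read on plate reader. IC50 is the mean of at least two runs.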

[3] = Clearance in mouse hepatocytes relative to hepatic blood flow; format: ADME, cell-based, Liver, Hepatocyte; conditions: read-out: CLH
[4] = Clearance in human hepatocytes relative to hepatic blood flow; format: ADME, cell-based, Liver, Hepatocyte; conditions: read-out: CLH
[5] = Clearance in rat hepatocytes relative to hepatic blood flow; format: ADME, cell-based, Liver, Hepatocyte; conditions: read-out: CLH
[6] = target: T1, Nuclear receptor ROR-gamma; experiment: Inverse agonist activity at human recombinant GST-tagged RORgammat ligand binding domain assessed as effect on receptor-biotin tagged TRAP220 co-activator peptide interaction using 10 nM GST-RORgamma LBD by FRET-based assay
[7] = Apparent permeability from apical to basolateral side in human Caco2 cells; format: ADME, cell-based; conditions: Caco-2
[8] = Oral bioavailability in rat at 10 mg/kg; format: ADME, organism-based; conditions: in vivo
[9] = Apparent permeability from basolateral to apical side in human Caco2 cells; format: ADME, cell-based; conditions: Caco-2
[10] = AUC (infinity) in rat at 2 mg/kg, iv; format: ADME, organism-based; set-up: dose 2 mg/kg, time infinity, route intravenous; conditions: in vivo
In short: (§1)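 Rat PK; iv dosing at 2.0 mg/Kg in SPEW vehicle, oral dosing at 10 mg/Kg in 0.1% CMC-0.2%Tween; AUCinf reported in ng*hr/mL.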

[11] = Cmax in rat at 2 mg/kg, iv; format: ADME, organism-based; set-up: dose 2 mg/kg, route intravenous; conditions: in vivo
In short: (§2)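 Rats dosed at 2.0 mg/kg intravenously in SPEW vehicle. Plasma exposure profiled for T1/2 and Cmax.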

[12] = Inhibition of CYP450 (unknown origin); format: ADME; conditions: human
Rattus norvegicus = experiment: Clearance in rat at 2 mg/kg, iv relative to hepatic blood flow; format: ADME, organism-based, Liver; conditions: in vivo
In short: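 Rats given 2.0 mg/kg iv in SPEW vehicle. Clearance is expressed as % of hepatic blood flow (%Qh).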

[13] = Cmax in rat at 10 mg/kg, po; format: ADME, organism-based; set-up: dose 10 mg/kg, route oral; conditions: in vivo
[14] = Half life in rat at 2 mg/kg, iv; format: ADME, organism-based; conditions: in vivo; in short: as §2
[15] = AUC (infinity) in rat at 10 mg/kg, po; format: ADME, organism-based; set-up: dose 10 mg/kg, route oral, time infinity; conditions: in vivo; in short: as §1

Compound	pEC50 [1]	pIC50 [2]	other results
NC(=O)c1cccc(-c2ccc3c(c2)CCCN3C(=O)c2c(F)cccc2Cl)c1		5.21	
NC(=O)c1ccc(F)c(-c2ccc3c(c2)CCCN3C(=O)c2c(F)cccc2Cl)c1		4.96	
NC(=O)c1cc(F)cc(-c2ccc3c(c2)CCCN3C(=O)c2c(F)cccc2Cl)c1		4.89	
NC(=O)c1cc(-c2ccc3c(c2)CCCN3C(=O)c2c(F)cccc2Cl)ccc1F		5.03	
NC(=O)c1cc(-c2ccc3c(c2)CCCN3C(=O)c2c(F)cccc2Cl)c(F)cc1F		5.15	
CN(C)C(=O)c1ccc(Cl)c(-c2ccc3c(c2)CCCN3C(=O)c2c(F)cccc2Cl)c1		5.68	
O=C(NCCN1CCOCC1)c1ccc(Cl)c(-c2ccc3c(c2)CCCN3C(=O)c2c(F)cccc2Cl)c1		5.67	
NC(=O)c1ccc(Cl)c(-c2ccc3c(c2)CCN3C(=O)c2c(F)cccc2Cl)c1		5.32	
CC1CCc2cc(-c3cc(C(N)=O)ccc3Cl)ccc2N1C(=O)c1c(F)cccc1Cl (configuration not stated)		5.00	
NC(=O)c1ccc(Cl)c(-c2ccc3c(c2)C(F)(F)CCN3C(=O)c2c(F)cccc2Cl)c1		5.44	hepatic extraction ratio [3]: 0.83; hepatic extraction ratio [4]: 0.74; hepatic extraction ratio [5]: 0.86
CN(C(=O)c1c(F)cccc1Cl)c1ccc(-c2cc(C(N)=O)ccc2Cl)cc1			pIC50 [6]: 5.06
CCN(C(=O)c1c(F)cccc1Cl)c1ccc(-c2cc(C(N)=O)ccc2Cl)cc1			pIC50 [6]: 5.89
CN(C(=O)c1c(F)cccc1Cl)c1ccc(-c2cc(C(N)=O)ccc2Cl)cc1F			pIC50 [6]: 5.71
CN(C(=O)c1c(F)cccc1Cl)c1ccc(-c2cc(C(N)=O)ccc2Cl)cc1Cl			pIC50 [6]: 5.68
CN(C(=O)c1c(F)cccc1Cl)c1ccc(-c2cc(C(N)=O)ccc2Cl)cc1Br	6.11		pIC50 [6]: 6.09
Cc1cc(-c2cc(C(N)=O)ccc2Cl)ccc1N(C)C(=O)c1c(F)cccc1Cl			pIC50 [6]: 5.37
CCc1cc(-c2cc(C(N)=O)ccc2Cl)ccc1N(C)C(=O)c1c(F)cccc1Cl	6.46		pIC50 [6]: 6.14
CN(C(=O)c1c(F)cccc1Cl)c1ccc(-c2cc(C(N)=O)ccc2Cl)cc1C(F)(F)F	6.32		pIC50 [6]: 6.64
COc1cc(-c2cc(C(N)=O)ccc2Cl)ccc1N(C)C(=O)c1c(F)cccc1Cl	6.01		pIC50 [6]: 6.43
CCN(C(=O)c1c(F)cccc1Cl)c1ccc(-c2cc(C(N)=O)ccc2Cl)cc1OC			pIC50 [6]: 5.82

Further lines, with some results ahead:

pEC50 [1]	pIC50 [2]	Compound	other results
6.70	6.66	NC(=O)c1ccc(Cl)c(-c2ccc3c(c2)CCCN3C(=O)c2c(F)cccc2Cl)c1	
6.35	6.52	Cc1ccc(C(N)=O)cc1-c1ccc2c(c1)CCCN2C(=O)c1c(F)cccc1Cl	
	6.00	COc1ccc(C(N)=O)cc1-c1ccc2c(c1)CCCN2C(=O)c1c(F)cccc1Cl	
6.85	6.26	NC(=O)c1cc(-c2ccc3c(c2)CCCN3C(=O)c2c(F)cccc2Cl)c(Cl)cc1F	
6.70	7.00	CNC(=O)c1ccc(Cl)c(-c2ccc3c(c2)CCCN3C(=O)c2c(F)cccc2Cl)c1	
6.80	6.48	CCNC(=O)c1ccc(Cl)c(-c2ccc3c(c2)CCCN3C(=O)c2c(F)cccc2Cl)c1	
6.48	6.43	O=C(NC1CCCC1)c1ccc(Cl)c(-c2ccc3c(c2)CCCN3C(=O)c2c(F)cccc2Cl)c1	
6.68	6.72	O=C(NCCO)c1ccc(Cl)c(-c2ccc3c(c2)CCCN3C(=O)c2c(F)cccc2Cl)c1	
	6.12	O=C(NCC(O)CO)c1ccc(Cl)c(-c2ccc3c(c2)CCCN3C(=O)c2c(F)cccc2Cl)c1 (configuration not stated)	
	5.87	COCCNC(=O)c1ccc(Cl)c(-c2ccc3c(c2)CCCN3C(=O)c2c(F)cccc2Cl)c1	
6.28	6.44	NC(=O)c1ccc(Cl)c(-c2ccc3c(c2)CCCCN3C(=O)c2c(F)cccc2Cl)c1	
6.35	6.19	CC1(C)Cc2cc(-c3cc(C(N)=O)ccc3Cl)ccc2N(C(=O)c2c(F)cccc2Cl)C1	
6.52	6.70	CC1(C)CCN(C(=O)c2c(F)cccc2Cl)c2ccc(-c3cc(C(N)=O)ccc3Cl)cc21	
	5.72	NC(=O)c1ccc(Cl)c(-c2ccc3c(c2)OCCN3C(=O)c2c(F)cccc2Cl)c1	hepatic extraction ratio [3]: 0.82; hepatic extraction ratio [4]: 0.76; hepatic extraction ratio [5]: 0.85
6.68	6.60	CN1CCN(C(=O)c2c(F)cccc2Cl)c2ccc(-c3cc(C(N)=O)ccc3Cl)cc21	
	5.80	CCN(C(=O)c1c(F)cccc1Cl)c1ccc(-c2cc(C(N)=O)ccc2Cl)cc1C(F)(F)F	
6.74	7.30	CCOc1cc(-c2cc(C(N)=O)ccc2Cl)ccc1N(C)C(=O)c1c(F)cccc1Cl	
6.74	7.27	CC(C)Oc1cc(-c2cc(C(N)=O)ccc2Cl)ccc1N(C)C(=O)c1c(F)cccc1Cl	
7.24	7.96	CCCOc1cc(-c2cc(C(N)=O)ccc2Cl)ccc1N(C)C(=O)c1c(F)cccc1Cl	
7.00	7.66	CCCCOc1cc(-c2cc(C(N)=O)ccc2Cl)ccc1N(C)C(=O)c1c(F)cccc1Cl	
7.03	7.96	CN(C(=O)c1c(F)cccc1Cl)c1ccc(-c2cc(C(N)=O)ccc2Cl)cc1OCC(F)(F)F	hepatic extraction ratio [4]: 0.88; Papp A→B [7]: 32.2 ×10⁻⁶ cm/s; bioavailability [8]: 28%; Papp B→A [9]: 35.3 ×10⁻⁶ cm/s; AUC(0-inf) [10]: 1130 ng·h/mL; Cmax [11]: 2350 ng/mL; inhibition (INH) [12]: Not Active; hepatic extraction ratio [5]: 0.83; CLH (Rattus norvegicus): 54%; Cmax [13]: 1010 ng/mL; half-life [14]: 1.3 h; AUC(0-inf) [15]: 1550 ng·h/mL
6.61	7.70	CN(C(=O)c1c(F)cccc1Cl)c1ncc(-c2cc(C(N)=O)ccc2Cl)cc1OCC(F)(F)F	Papp A→B [7]: 35.9 ×10⁻⁶ cm/s; Papp B→A [9]: 54.5 ×10⁻⁶ cm/s; inhibition (INH) [12]: Not Active
6.61	7.05	[2H]C([2H])([2H])N(C(=O)c1c(F)cccc1Cl)c1ncc(-c2cc(C(N)=O)ccc2Cl)cc1OCC(F)(F)F	
7.24	8.00	CN(C(=O)c1c(F)cccc1Cl)c1ncc(-c2cc(C(N)=O)ccc2Cl)cc1OCC1CCC1	
7.22	8.00	[2H]C([2H])([2H])N(C(=O)c1c(F)cccc1Cl)c1ncc(-c2cc(C(N)=O)ccc2Cl)cc1OCC1CCC1	
6.14	6.30	CCNc1cc(-c2cc(C(N)=O)ccc2Cl)ccc1N(C)C(=O)c1c(F)cccc1Cl	
7.92	8.52	CCN(CC)c1cc(-c2cc(C(N)=O)ccc2Cl)ccc1N(C)C(=O)c1c(F)cccc1Cl	
8.10	8.52	CN(C(=O)c1c(F)cccc1Cl)c1ccc(-c2cc(C(N)=O)ccc2Cl)cc1N1CCCCC1	
	6.15	Cn1ccc2c(S(=O)(=O)N(CC(F)(F)F)c3ccc(-c4cc(C(N)=O)ccc4Cl)cc3)cccc21	
